Measured values taken from ChEMBL document CHEMBL2375264, “Potent naphthoquinones against antimony-sensitive and -resistant Leishmania parasites: synthesis of novel α- and nor-α-lapachone-based 1,2,3-triazoles by copper-catalyzed azide-alkyne cycloaddition” (Eur J Med Chem, 2013).

Key:
[1] = tested on: Leishmania amazonensis; test: Antileishmanial activity against antimony-resistant Leishmania amazonensis MHOM/BR/1989/BA199 promastigote infected in Swiss mouse peritoneal macrophages after 72 hrs; assay type: functional, organism-based; conditions: MHOM/BR/1989/BA199, 72 h
Method in brief: (§1)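 Promastigotes of Sb(III)-sensitive and -resistant lines (resistant to Sb(III) up to 2700), maintained at 25 °C, pH 7.0, in α-MEM with 10% heat-inactivated FBS, kanamycin, ampicillin, L-glutamine, hemin and biopterin. Drugs dissolved in DMSO, diluted in α-MEM across a concentration range, final DMSO ≤0.2%.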

[2] = tested on: Leishmania infantum; test: Ratio of potassium antimonyl tartrate IC50 to compound IC50 for antimony-sensitive Leishmania infantum MCAN/BR/2002/BH400 promastigote infected in Swiss mouse peritoneal macrophages; assay type: functional
[3] = Selectivity index, ratio of CC50 for Swiss mouse peritoneal macrophages to IC50 for antimony-resistant Leishmania infantum MCAN/BR/2002/BH400 promastigote; assay type: functional
Method in brief: (§2)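 SI = CC50/IC50. CC50 comes from Swiss mouse peritoneal macrophages, harvested by lavage with cold RPMI-1640 lacking FBS. Cells seeded at 4.0 × 10⁶/mL, allowed to adhere 1 h, then washed free of non-adherent cells. Viability read by MTT (5 mg/mL stock, 4 h).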

[4] = tested on: Leishmania amazonensis; test: Antileishmanial activity against antimony-sensitive Leishmania amazonensis MHOM/BR/1989/BA199 promastigote infected in Swiss mouse peritoneal macrophages after 72 hrs; assay type: functional, organism-based; conditions: MHOM/BR/1989/BA199, 72 h; method in brief: as §1
[5] = Selectivity index, ratio of CC50 for Swiss mouse peritoneal macrophages to IC50 for antimony-sensitive Leishmania amazonensis MHOM/BR/1989/BA199 promastigote; assay type: functional
Method in brief: (§3)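 SI = CC50 / IC50. CC50 is from Swiss mouse peritoneal macrophages, read by MTT after lavage and 1 h adherence. […] Promastigotes grown in α-MEM with 10% heat-inactivated FBS, hemin and biopterin, pH 7.0, 25 °C. DMSO ≤0.2% final. Triplicate.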

[6] = Selectivity index, ratio of CC50 for Swiss mouse peritoneal macrophages to IC50 for antimony-resistant Leishmania amazonensis MHOM/BR/1989/BA199 promastigote; assay type: functional; method in brief: as §2
[7] = Cytotoxicity against Swiss mouse peritoneal macrophages after 24 hrs by MTT assay; assay type: cell-based, Peritoneal macrophage cell
Method in brief: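 Macrophages from peritoneal lavage of Swiss mice with cold FBS-free RPMI-1640. Cells seeded at 4.0 × 10⁶/mL, adhered 1 h, non-adherent cells washed off. Compounds were DMSO stocks diluted in medium over a concentration range, final DMSO ≤0.2%. Viability read by MTT (5 mg/mL solution, 4 h further incubation). CC50 taken as the 50% cytotoxic concentration.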

[8] = tested on: Leishmania infantum; test: Antileishmanial activity against antimony-sensitive Leishmania infantum MCAN/BR/2002/BH400 promastigote infected in Swiss mouse peritoneal macrophages after 72 hrs; assay type: functional, organism-based; conditions: MCAN/BR/2002/BH400, 72 h; method in brief: as §1
[9] = Selectivity index, ratio of CC50 for Swiss mouse peritoneal macrophages to IC50 for antimony-sensitive Leishmania infantum MCAN/BR/2002/BH400 promastigote; assay type: functional; method in brief: as §3
[10] = tested on: Leishmania infantum; test: Antileishmanial activity against antimony-resistant Leishmania infantum MCAN/BR/2002/BH400 promastigote infected in Swiss mouse peritoneal macrophages after 72 hrs; assay type: functional, organism-based; conditions: MCAN/BR/2002/BH400, 72 h; method in brief: as §1
[11] = tested on: Leishmania amazonensis; test: Ratio of potassium antimonyl tartrate IC50 to compound IC50 for antimony-sensitive Leishmania amazonensis MHOM/BR/1989/BA199 promastigote infected in Swiss mouse peritoneal macrophages; assay type: functional

Row | SMILES | IC50 [1] [µM] | Ratio IC50 [2] | Ratio CC50/IC50 [3] | IC50 [4] [µM] | Ratio CC50/IC50 [5] | Ratio CC50/IC50 [6] | CC50 at 24 h [7] [µM] | IC50 [8] [µM] | Ratio CC50/IC50 [9] | IC50 [10] [µM] | Ratio IC50 [11]
1 | O=C1C=C(n2cc(-c3ccccc3)nn2)C(=O)c2ccccc21 | 7.94 | 2 | 0.59 | 16.7 | 0.61 | 1.28 | 10.2 | 21.6 | 0.47 | 17.2 | 2.2
2 | COc1ccc(-c2cn(C3=CC(=O)c4ccccc4C3=O)nn2)cc1 | 24.5 | 2 | 0.9 | 34.3 | 0.49 | 0.68 | 16.8 | 15.8 | 1.06 | 18.6 | 2.2
3 | O=C1C=C(n2cc(-c3ccc(Br)cc3)nn2)C(=O)c2ccccc21 | 50.1 | 2 | 1.52 | 57.8 | 0.37 | 0.43 | 21.4 | 17.2 | 1.24 | 14.1 | 2.2
4 | Cc1ccc(-c2cn(C3=CC(=O)c4ccccc4C3=O)nn2)cc1 | 13.8 | 2 | 1.12 | 21.2 | 0.71 | 1.1 | 15.2 | 8.8 | 1.72 | 13.6 | 2.2
